Fewer inactive variants are shown than the library holds.
B1: tRNA (parent)
chain: GUUCCGUUGGCGUAAUGGUAACGCGUCUCCCUCCUAAGGAGAAGACUGCGGGUUCGAGUCCCGUACGGAACG

Variants of: B1
Experiment: yeast fitness relative to wild type (ratio to wild type); higher = fitter; tRNA-Arg(CCU), competitive growth, 37 C, YPD
Summary of the method: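 Variants of the tRNA-Arg(CCU) gene, chemically synthesised with a 3% per-site mutation rate at 69 sites, were placed at the native genomic locus in Saccharomyces cerevisiae. The pooled strains were competed in YPD at 37°C for 24 hours in six parallel replicates. Gene amplicons from the start population and from each end population were read by 100-nucleotide paired-end sequencing. Darwinian fitness relative to wild type came from changes in genotype frequencies; genotypes needed ≥ 100 starting reads, and estimates < 0.5 were set to 0.5.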

Variant | yeast fitness
GUUCUGUUGGCGUAAUGGUAACGCGUCUGGCUCCUAAGGAGAAGACUGCGGGUUCGAGUCCCGUCCGGAACG [C5U C29G C30G A65C] | ≤ 0.5
GUUCCGGUGGCGUUAUGGAAAUGCGUCUCCCUCCUAAGGAGAAGACUGCGGGUUCGAGUCCCGUACGGAACG [U7G A14U U19A C22U] | ≤ 0.5
GUUCCGUUGGCGUAAUGGUAAUGCGUCUCCCUCCUAAGGAGAAGACUGCGGGUUCGAGUCCUGUACGGAACG [C22U C62U] | 0.867
GUUCCGUUGGUGUCAUGGUAACGCGUCUCCCUCCUAAGGAGAAGACUGCGGGUUCGAGUCCCGUACGAAACG [C11U A14C G68A] | 0.624
GUUCCGUUAGCGUAAUGGUACCGCGUCUCCCUCCUAAGGAGAAGAGUGGGGGUUCGAGUCCCGUACGGAACG [G9A A21C C46G C49G] | ≤ 0.5
GGUCCAUUGGCGUAUUGGUAACGCGUCUCCCUCCUAAGGAGAAGACUGCGGGUUCGAGUCCGGUACGGAACG [U2G G6A A15U C62G] | ≤ 0.5
GUUCCGUUGGCGUAAUGGUAACGCGUCUCCCUCCUAAGGAGAAGACUGCGGGUUUGACUCCCGUACGGAACG [C55U G58C] | 0.842
GUUCCGUUGGCGUAAUGGUAACGCGUCUCCCGCCUAAGGAGGAGACUGCGGGUUCGAGUCCCGUACGGAACG [U32G A42G] | 0.56
GUUCGGUUGGCGUAAUGGUAACGCGUCUCCCUCCUAAGGAGAAGACUACGGGUUCGAGUCCCGUACGCAACG [C5G G48A G68C] | 0.653
GUUCUGUUGGCGUAAUGGUAAUGCGUUUCCCUCCUAAGGAGGAGACUACGGGUUAGAGUACCGUACGGAUCG [C5U C22U C27U A42G G48A C55A C60A A70U] | ≤ 0.5
GUUCCGUUGGCGUAGUGGUAACGCGUCUCCGUCCUAAGGAGAAGACUGCGGGUUCGAGUCCCGUAUGGAACG [A15G C31G C66U] | 0.601
GUUCGGUUGGCGUAAUGGUAACGCGUCUCCCUCCUAAGGAGAGGACUGCGGGUUCGAGUCCCGUACGGUACG [C5G A43G A69U] | 0.762
GUUUCGUUGGCGUAAUGGUAACGCGUCUCCCUCCUAAGAAGAAGACUGCGGGUUCGAGUCCCGUACGGAACG [C4U G39A] | 0.982
GUUCCGUUGGCAUAAUGGUAACGCGUGUCCCUCCUUAGGAGAAGACUGCGGGUUCGAGUCCCGUACGGAACG [G12A C27G A36U] | 0.599
GUUCCGUUGGCAUAACGGUAACGCGUCUCCCUCCUAAGGAGAAGACUGCGGGUUCGAGUCCCGUACGGAACG [G12A U16C] | 0.981
GUUCCGUUCGCGUAAUGGUAACGCGUCUCCCUCCUAAGGAGAAGACCGCGGGUUCGAGUCCCGUACGGAACG [G9C U47C] | 0.632
GUUCCGUUGGCGUAAUGGUAACGCGUCGCCCUCCUAAGGACAAGACUGCGGGUUCGAGUCCCGUACGGAACG [U28G G41C] | 0.551
GCUCCGUGGGCGUAAUGGUAACGCGUCUCCCGCCAAAGGAGAAGACUGCGGGUUUGAAUCCCGUACGGAACG [U2C U8G U32G U35A C55U G58A] | ≤ 0.5
GUUCCGUUGGCGGAAUGGUAUCGCGUCUCCCUCCUAAGGAGAAGACUGCGGGUUCGAGUCCCGUACGGAACG [U13G A21U] | 1.09

Variant | yeast fitness
GUUCCGUUGGCGUAAUGGUAACGCGUGUCCCUCCUAAGGAGAAGACUGCGGGUUCGCGACCGGUACGAAACG [C27G A57C U59A C62G G68A] | 0.532
GUUCCCUUGGCGUACUGGUACCGCGUCUCCCUCUUAUGGAGAAGACUGCGGGUUCGAGUCCCGUACGGUACG [G6C A15C A21C C34U A37U A69U] | ≤ 0.5
GUUCCGUUGGAGUAACGGUAACGCGUCUCCCGCCUAAGGAGAAGACUGUGGGUUCAAGUCCCGUCCGGAACG [C11A U16C U32G C49U G56A A65C] | ≤ 0.5
GUUCCGUUGGCGUAAUGGUAACGCGUCGCCCUCCUAAGGAGAAGACUGCGGGUUCGAGUCCCGGACGGAACG [U28G U64G] | 0.628
GUUCCGUUGGCGUAAUCGUAACGCGUCUCCCUCAUAAGGAGAAGACUGCAGGGUCGAGUUCCGUACGGAACG [G17C C34A G50A U53G C60U] | ≤ 0.5
GGUCCGUUGGCGUAAUGGUAGCGCGUCUCCCUCCUAAGGAGAAGACUGCGGGUUCGCGUCCCGUACGGAACG [U2G A21G A57C] | ≤ 0.5
GUUCCGUUGGCGUAAUGGUAAGCCGUACCCCUCCUAAGGAGAAGACUGCGGGUUCGAGUCCCGUACGGAACG [C22G G23C C27A U28C] | 0.533
GUUCCGUUGGCGUAAUGGUAACGCGUCUCCCUCUUCAGGAGAAGACUGCGGGUUCGAGUCCCGUACGGAACG [C34U A36C] | 0.554
GUUCCGUUGGCGUAAUGGUAACGCGUCUCCCUCCUAAGGAGAAGACCGCGGGUUCAAGUCCCGUACGGAACG [U47C G56A] | 0.999
GUUCCGUUGGCGUAAUGGUAACGCGUCUGCAUGCUAAGGAAAGGACUGCGGGUUCGAGUCUCGUACGGAACG [C29G C31A C33G G41A A43G C61U] | ≤ 0.5
GUUUCGUUGGCAUAAUGGUAACGCGUGUCCCUCAUAAGGAGAAGACUGGGGGUUCGAGUCCCGUACGGAACG [C4U G12A C27G C34A C49G] | ≤ 0.5
GUCCCGUUGGCGUAAUGGUAACGCGUCUCCCUCCUAAGGAGAACACUGCGGGUUCGAGUGCCGUACGGAACG [U3C G44C C60G] | 0.562
GUUCCGUUGGCGUAAUGGUAACGCGUCCCCCACCUAAGGAGAAGACUGCGGGUUCGAGUCCCGUACGGAACG [U28C U32A] | 0.754
GUUCCGUUGGCGUAACGGUAACGCGUCUCCCUCCUAAGGAGUAGACUGCGGGUUCGAGUCCCGUACGGAACG [U16C A42U] | 0.969
GUUCCGUUGGCGUAAUGGUAACGCGUCUCCCUGCUAAGGACACGACUGCGGGUUCGAGUCCCGUACCGAACG [C33G G41C A43C G67C] | ≤ 0.5
GUUCCGUUGGCGUAAUGGUAAAGCGUCACACUCCUAAGGAGAAGACUGCGGGUUCGAGUCCCGUACGGAACG [C22A U28A C30A] | 0.72
GUUCCGUUGGCGUAAUGGUAGCGCGUCUCUCUCCUAAGGAGAAGACUGCGGGUUCGAGUCCCGUACGCAACG [A21G C30U G68C] | 0.582
GUUCCGUUGGCGUAAUGGUAACGCGUCUCCCUCCUAACGAGAAGACUGUGGGUUCGAGUCCCGUACGGAACG [G38C C49U] | 0.67

Reference: the RNAGym collection of RNA variant scans (doi:10.1126/science.aae0568)
